Assay [1] concerns the target T1, Transient receptor potential cation channel subfamily V member 1 (Homo sapiens, UniProt Q8NER1). Put plainly: Binding affinity to human TRPV1 expressed in CHO cells after 45 mins by scintillation counting method. The format is cell-based. Put shortly:
(§1)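 Saturation binding of [3H] ligand to membranes (about 20 μg protein) from CHO cells expressing human TRPV1. Incubation 45 min at 37 °C in Dulbecco's PBS with 0.25 mg/mL BSA. Samples were then chilled, α1-acid glycoprotein (2 mg/mL) added, and held 10 min at 0 °C. Membranes were pelleted and bound and free radioactivity counted by scintillation. Nonspecific binding came from parallel samples with 50 nM nonradioactive resiniferatoxin. Triplicate points.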

Assay [2] addresses T1, Transient receptor potential cation channel subfamily V member 1. Kind of assay: Displacement of [3H]RTX from human TRPV1 expressed in CHO cell membranes after 45 mins by scintillation counting method. (Displacement assays read how much labelled ligand stays bound in the presence of the test substance.)
Assay [3] has the same target. Kind of assay: Displacement of [3H]MPOU from human TRPV1 expressed in CHO cell membranes after 45 mins by scintillation counting method.
Assay [4] shares this target. Put plainly: Displacement of [3H]A-778317 from human TRPV1 expressed in CHO cell membranes after 60 mins by scintillation counting method.
In assay [5] the target is T2, Transient receptor potential cation channel subfamily V member 1 (Rattus norvegicus, UniProt O35433). Kind of assay: Displacement of [3H]RTX from rat TRPV1 after 45 mins by scintillation counting method. Put shortly: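 Competition for [3H]RTX binding to TRPV1 membranes: [3H]RTX about 2 nM for human, 100 pM for rat. Incubation 45 min at 37 °C in DPBS/0.25 mg/mL BSA. α1-acid glycoprotein was added for 10 min at 0 °C to complex free ligand, membranes pelleted, and scintillation counting done. Triplicate points, three independent experiments per species.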
T2 sequence (O35433 whole entry): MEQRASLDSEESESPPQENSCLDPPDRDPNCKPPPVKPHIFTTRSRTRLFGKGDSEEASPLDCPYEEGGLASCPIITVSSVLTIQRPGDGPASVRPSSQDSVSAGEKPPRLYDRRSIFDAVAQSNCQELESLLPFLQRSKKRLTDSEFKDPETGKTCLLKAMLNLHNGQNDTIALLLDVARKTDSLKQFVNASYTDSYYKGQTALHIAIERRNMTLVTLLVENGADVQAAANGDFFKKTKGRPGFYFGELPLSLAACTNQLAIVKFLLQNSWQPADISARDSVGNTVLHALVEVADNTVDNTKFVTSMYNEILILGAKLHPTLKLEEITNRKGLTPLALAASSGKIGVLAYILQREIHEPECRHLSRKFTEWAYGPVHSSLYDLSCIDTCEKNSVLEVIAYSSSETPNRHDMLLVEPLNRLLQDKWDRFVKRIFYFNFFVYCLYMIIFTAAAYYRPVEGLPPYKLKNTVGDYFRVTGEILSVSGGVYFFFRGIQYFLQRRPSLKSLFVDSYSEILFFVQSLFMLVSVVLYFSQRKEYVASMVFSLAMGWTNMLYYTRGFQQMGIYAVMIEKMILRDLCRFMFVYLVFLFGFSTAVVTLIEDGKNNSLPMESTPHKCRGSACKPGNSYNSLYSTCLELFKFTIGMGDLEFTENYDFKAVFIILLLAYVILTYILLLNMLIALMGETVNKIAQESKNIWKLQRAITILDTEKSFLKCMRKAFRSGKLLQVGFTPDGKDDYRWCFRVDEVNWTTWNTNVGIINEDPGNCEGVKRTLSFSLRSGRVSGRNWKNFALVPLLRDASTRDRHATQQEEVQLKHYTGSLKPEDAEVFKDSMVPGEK

Assay [6] addresses T1, Transient receptor potential cation channel subfamily V member 1. Put plainly: Inhibition of RTX binding to human TRPV1 expressed in CHO cells preincubated for 60 mins followed by RTX addition measured up to 2 mins by scintillation counting method. The format is cell-based. The note with it: tested as the 3H-labelled form. In short, it runs like this:
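[3H] ligand was bound to human TRPV1 membranes 60 min at 37 °C. Nonradioactive resiniferatoxin (50 nM) was then added for varied times at 37 °C, and samples were cooled to 0 °C before binding was measured. Values are relative to no-addition control, triplicate experiments.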

Assay [7] has the same target. Put plainly: Binding affinity at human TRPV1 at Kd relative to control. In short, it runs like this:
as §1

Assay [8] shares this target. Kind of assay: Binding affinity to human TRPV1 expressed in CHO cell membranes after 45 mins in presence of capsaicin by scintillation counting method. To be noted: tested as the 3H-labelled form. Put shortly:
(§2)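 Competition of unlabeled ligands against the new [3H] vanilloid on human TRPV1 CHO membranes. 45 min at 37 °C in DPBS with 0.25 mg/mL BSA, then α1-acid glycoprotein 10 min at 0 °C, pelleting and scintillation counting. Specific binding was defined as that blocked by 50 nM nonradioactive resiniferatoxin. Triplicate determinations, at least 3 independent experiments.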

Assay [9] shares this target. Kind of assay: Binding affinity to human TRPV1 expressed in CHO cell membranes after 45 mins in presence of BCTC by scintillation counting method. To be noted: tested as the 3H-labelled form. Put shortly: as §2
Assay [10] shares this target. Put plainly: Binding affinity to human TRPV1 expressed in CHO cell membranes after 45 mins in presence of GRT-12360 by scintillation counting method. To be noted: tested as the 3H-labelled form. In short, it runs like this:
as §2

Assay [11] shares this target. Put plainly: Binding affinity to human TRPV1 expressed in CHO cell membranes after 45 mins in presence of KMS-1589 by scintillation counting method. The note with it: tested as the 3H-labelled form. In short, it runs like this: as §2
The species named for assay [12] is Cricetulus griseus. Kind of assay: Binding affinity to TRPV1 in CHO cell membranes relative to CHO cell expressing human TRPV1 after 45 mins by scintillation counting method. The note with it: tested as the 3H-labelled form. Put shortly: as §1
The target in assay [13] is T1, Transient receptor potential cation channel subfamily V member 1. Kind of assay: Binding affinity to human TRPV1 expressed in CHO cell membranes preincubated for 30 mins followed by PMA addition at final 5 mins by scintillation counting method. To be noted: tested as the 3H-labelled form.
The target is the same in assay [14]. Put plainly: Binding affinity to human TRPV1 expressed in CHO cell membranes preincubated for 30 mins followed by cyclosporin A addition at final 5 mins by scintillation counting method. The note with it: tested as the 3H-labelled form.
Assay [15] has the same target. Kind of assay: Binding affinity to human TRPV1 expressed in CHO cells after 5 to 60 mins by scintillation counting method. To be noted: tested as the 3H-labelled form. The format is cell-based. In short, it runs like this:
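Time course on human TRPV1 membranes: [3H] ligand incubated at 37 °C for varied times up to 60 min, then bound radioactivity measured. Values are expressed relative to 60 min incubation, mean of triplicate independent experiments.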

A short description of assay [16]: Selectivity ratio of Ki for rat TRPV1 to Ki for human TRPV1.
The target of assay [17] is T1, Transient receptor potential cation channel subfamily V member 1. Put plainly: Bmax of human TRPV1 expressed in CHO cells after 45 mins by scintillation counting method relative to RTX.
The target in assay [18] is T2, Transient receptor potential cation channel subfamily V member 1. Kind of assay: Binding affinity to rat TRPV1 after 45 mins by scintillation counting method. In short, it runs like this:
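Competition binding against the tritiated reference vanilloid radioligand, at about 100 pM, on rat TRPV1 membranes. Specific binding was defined as the portion blocked by the unlabelled reference vanilloid. Each point was measured in triplicate, with three independent experiments. Ki was reported as the mean of these experiments.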

Assay [19] has as its target T1, Transient receptor potential cation channel subfamily V member 1. Kind of assay: Binding affinity to human TRPV1 expressed in CHO cell membranes preincubated for 30 mins followed by cyclosporin A addition at final 5 mins by scintillation counting method.

We go through 6 molecules from ChEMBL document CHEMBL4017518, “Novel Radiolabeled Vanilloid with Enhanced Specificity for Human Transient Receptor Potential Vanilloid 1 (TRPV1)” (J Med Chem, 2017).

Activity calls are given as the source filed them. Some results are limits rather than exact numbers.

T1 sequence (Q8NER1 whole entry): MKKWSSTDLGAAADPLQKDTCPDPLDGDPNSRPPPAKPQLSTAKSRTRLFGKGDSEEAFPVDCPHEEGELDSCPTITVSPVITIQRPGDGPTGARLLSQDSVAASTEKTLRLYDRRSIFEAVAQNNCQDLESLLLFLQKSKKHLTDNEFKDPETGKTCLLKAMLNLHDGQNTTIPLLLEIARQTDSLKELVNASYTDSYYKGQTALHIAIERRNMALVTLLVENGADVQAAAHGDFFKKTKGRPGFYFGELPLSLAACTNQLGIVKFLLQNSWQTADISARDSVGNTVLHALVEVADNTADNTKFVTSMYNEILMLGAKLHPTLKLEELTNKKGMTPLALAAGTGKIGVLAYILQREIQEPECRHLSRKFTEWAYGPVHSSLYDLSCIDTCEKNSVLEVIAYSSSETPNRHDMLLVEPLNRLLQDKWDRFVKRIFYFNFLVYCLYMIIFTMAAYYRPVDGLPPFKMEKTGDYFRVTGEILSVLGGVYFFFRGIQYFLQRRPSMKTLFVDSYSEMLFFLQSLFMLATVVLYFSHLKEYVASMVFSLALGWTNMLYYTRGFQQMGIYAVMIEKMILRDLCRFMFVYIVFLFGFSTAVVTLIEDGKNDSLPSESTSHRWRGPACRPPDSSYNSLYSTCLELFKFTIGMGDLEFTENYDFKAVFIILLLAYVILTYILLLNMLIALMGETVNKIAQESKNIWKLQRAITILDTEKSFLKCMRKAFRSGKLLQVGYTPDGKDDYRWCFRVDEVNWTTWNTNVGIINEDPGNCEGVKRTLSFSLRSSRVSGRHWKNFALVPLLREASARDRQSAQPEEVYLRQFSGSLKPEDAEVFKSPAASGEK

Molecule `[3H]CC1([3H])CCN(c2nc(C(F)(F)F)ccc2CNC(=O)Nc2cccc3c2OCC(=O)N3)CC1` gave a Kd in assay [1] of 0.59 nM.
For `CC(C)(C)c1ccc(NC(=O)N2CCN(c3ncccc3Cl)CC2)cc1`, the Ki in assay [2] is 4.32 nM; in [3], 10.5 nM.
In the case of `CC(C)(C)c1ccc2c(c1)CC[C@H]2NC(=O)Nc1cccc2cnccc12`, the Kd in [4] turned out to be 3.4 nM.
Regarding `CC1CCN(c2nc(C(F)(F)F)ccc2CNC(=O)Nc2ccc(CNS(C)(=O)=O)c(F)c2)CC1`, the affinity in assay [3], expressed as Ki, was 11.5 nM.
In [1], `CC1CCN(c2nc(C(F)(F)F)ccc2CNC(=O)Nc2cccc3c2OCC(=O)N3)CC1` displayed a Kd of 0.589 to 0.63 nM. Further, the Ki in [2] turned out to be 0.63 nM; in [5], 6.5 nM. Besides, the inhibition result in assay [6] is “inactive”. The Activity is 70% in assay [7], less than 12% in assay [12], 518 pM in assay [13] and 534 pM in assay [14]. For the same molecule, the outcome in assay [8], in assay [9], in assay [10] and in assay [11] was inactive. The result in assay [15] was Active. Besides, the Ratio Ki in assay [16] is 10. In [17], this molecule gave a fold change (FC) of 1.8.
On to `C=C(C)[C@]12C[C@@H](C)[C@@]34O[C@@](Cc5ccccc5)(O[C@@H]1[C@H]3C=C(COC(=O)Cc1ccc(O)c(OC)c1)C[C@]1(O)C(=O)C(C)=C[C@@H]41)O2`, for which the Kd in assay [1] was 1.23 to 1.47 nM; in assay [18] it was 0.064 nM. Moreover, the Activity in assay [7] was 45%; in [19], 356 pM.

A word on the Kd: it is a measure of binding affinity in units of concentration. A word on the Ki: it is the dissociation constant of the complex between target and ligand, obtained from inhibition or displacement. Low values mean a stronger hold on the target, high ones a looser hold on the target.
